Results taken from ChEMBL document CHEMBL3994609, “Model-Based Discovery of Synthetic Agonists for the Zn2+-Sensing G-Protein-Coupled Receptor 39 (GPR39) Reveals Novel Biological Functions” (J Med Chem, 2017).
The source made the active and inactive calls. The calls are words filed in the database; no cut-off is given here.

Tests used:
[1] = molecular target: T1, G-protein coupled receptor 39 (Homo sapiens, UniProt O43194); assay: (§1) Agonist activity at human GPR39 expressed in HEK293 cells co-expressing Galphaq assessed as myo-[2-3H]inositol phosphate accumulation measured after 75 mins by scintillation proximity assay; assay type: functional, cell-based
T1 sequence (O43194 whole entry): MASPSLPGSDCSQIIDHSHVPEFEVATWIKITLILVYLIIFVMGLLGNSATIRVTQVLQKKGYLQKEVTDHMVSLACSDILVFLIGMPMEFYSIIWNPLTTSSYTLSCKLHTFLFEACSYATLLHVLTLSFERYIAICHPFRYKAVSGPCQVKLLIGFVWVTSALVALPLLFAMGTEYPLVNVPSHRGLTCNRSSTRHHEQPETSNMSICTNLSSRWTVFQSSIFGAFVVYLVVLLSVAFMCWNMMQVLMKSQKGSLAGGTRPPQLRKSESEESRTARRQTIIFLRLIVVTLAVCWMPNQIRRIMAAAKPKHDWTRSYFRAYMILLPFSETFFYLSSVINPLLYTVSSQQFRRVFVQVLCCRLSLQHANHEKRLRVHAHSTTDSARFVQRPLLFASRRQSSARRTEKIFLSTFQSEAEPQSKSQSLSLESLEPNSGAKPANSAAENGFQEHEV

[2] = molecular target: T2, G-protein coupled receptor 39 (Homo sapiens) (UniProt O43194); assay: (§2) Agonist activity at human GPR39 expressed in HEK293 cells co-expressing Galphaq assessed as myo-[2-3H]inositol phosphate accumulation in presence of 10 uM Zn2+ measured after 75 mins by scintillation proximity assay; assay type: functional, cell-based
T2 sequence (whole entry): T1 sequence (O43194 whole entry)

[3] = molecular target: T2, G-protein coupled receptor 39 (Homo sapiens); assay: Agonist activity at human GPR39 expressed in HEK293 cells co-expressing Galphaq assessed as myo-[2-3H]inositol phosphate accumulation in presence of 10 uM Zn2+ measured after 75 mins by scintillation proximity assay relative to zinc; assay type: functional, cell-based
[4] = molecular target: T2, G-protein coupled receptor 39 (Homo sapiens); assay: Agonist activity at human GPR39 expressed in HEK293 cells co-expressing Galphaq assessed as myo-[2-3H]inositol phosphate accumulation in presence of 1 uM Zn2+ measured after 75 mins by scintillation proximity assay; assay type: functional, cell-based
[5] = molecular target: T2, G-protein coupled receptor 39 (Homo sapiens); assay: Agonist activity at human GPR39 expressed in HEK293 cells co-expressing Galphaq assessed as myo-[2-3H]inositol phosphate accumulation in presence of 100 nM Zn2+ measured after 75 mins by scintillation proximity assay; assay type: functional, cell-based
[6] = molecular target: T2, G-protein coupled receptor 39 (Homo sapiens); assay: as §1; assay type: functional, cell-based
[7] = molecular target: T1, G-protein coupled receptor 39; assay: as §2; assay type: functional, cell-based
[8] = Half life in human liver microsomes at 3 uM measured by LC-MS/MS analysis; assay type: ADME, microsome
[9] = tested on: Pancreatic islet; assay: Induction of glucose-stimulated insulin release in mouse pancreatic islets at 1 uM pretreated for 24 hrs followed by glucose addition measured after 30 mins; assay type: functional, cell-based
How it was run: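 Islets isolated from GPR39-deficient mice and wild-type littermates on five independent days, 2 to 3 mice per day; insulin secretion measured with vehicle or 1 μM compound.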

[10] = Intrinsic clearance in human liver microsomes assessed per mg protein at 3 uM measured after 45 mins by LC-MS/MS analysis; assay type: ADME, microsome; details: read-out: CLH
[11] = molecular target: T3, G-protein coupled receptor 39 (Mus musculus, UniProt Q5U431); assay: Agonist activity at mouse GPR39 expressed in HEK293 cells co-expressing Galphaq assessed as myo-[2-3H]inositol phosphate accumulation measured after 75 mins by scintillation proximity assay; assay type: functional, cell-based
T3 sequence (Q5U431 whole entry): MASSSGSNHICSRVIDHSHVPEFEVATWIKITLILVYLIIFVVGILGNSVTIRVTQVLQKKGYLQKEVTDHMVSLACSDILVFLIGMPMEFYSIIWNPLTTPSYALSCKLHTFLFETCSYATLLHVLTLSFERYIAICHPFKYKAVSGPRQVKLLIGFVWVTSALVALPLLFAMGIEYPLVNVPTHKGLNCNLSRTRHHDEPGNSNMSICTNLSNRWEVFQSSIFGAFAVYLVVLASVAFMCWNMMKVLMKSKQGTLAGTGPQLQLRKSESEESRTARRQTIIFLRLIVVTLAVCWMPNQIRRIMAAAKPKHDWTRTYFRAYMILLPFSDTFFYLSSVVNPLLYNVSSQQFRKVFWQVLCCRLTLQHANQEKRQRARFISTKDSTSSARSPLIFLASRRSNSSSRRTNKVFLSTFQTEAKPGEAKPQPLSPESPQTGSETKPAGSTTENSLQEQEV

[12] = molecular target: T4, C-C chemokine receptor type 1 (Homo sapiens) (UniProt P32246); assay: Agonist activity at full length human CCR1 assessed as myo-[2-3H]inositol phosphate accumulation measured after 75 mins by scintillation proximity assay; assay type: functional
T4 sequence (whole entry): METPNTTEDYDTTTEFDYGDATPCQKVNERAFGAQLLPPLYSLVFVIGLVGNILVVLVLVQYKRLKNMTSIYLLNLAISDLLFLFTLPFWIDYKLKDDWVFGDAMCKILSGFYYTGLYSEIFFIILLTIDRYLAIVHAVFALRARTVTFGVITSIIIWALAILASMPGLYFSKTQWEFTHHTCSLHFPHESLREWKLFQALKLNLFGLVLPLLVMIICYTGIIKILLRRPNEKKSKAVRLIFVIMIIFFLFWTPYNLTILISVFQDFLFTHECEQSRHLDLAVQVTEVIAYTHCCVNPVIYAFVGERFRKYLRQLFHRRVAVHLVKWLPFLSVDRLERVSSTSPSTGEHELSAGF

[13] = molecular target: Growth hormone secretagogue receptor type 1 (Homo sapiens) (UniProt Q92847); assay: Agonist activity at human ghrelin receptor ([…]) assessed as myo-[2-3H]inositol phosphate accumulation measured after 75 mins by scintillation proximity assay; assay type: functional
Sequence of Growth hormone secretagogue receptor type 1 (Homo sapiens) (Q92847 whole entry): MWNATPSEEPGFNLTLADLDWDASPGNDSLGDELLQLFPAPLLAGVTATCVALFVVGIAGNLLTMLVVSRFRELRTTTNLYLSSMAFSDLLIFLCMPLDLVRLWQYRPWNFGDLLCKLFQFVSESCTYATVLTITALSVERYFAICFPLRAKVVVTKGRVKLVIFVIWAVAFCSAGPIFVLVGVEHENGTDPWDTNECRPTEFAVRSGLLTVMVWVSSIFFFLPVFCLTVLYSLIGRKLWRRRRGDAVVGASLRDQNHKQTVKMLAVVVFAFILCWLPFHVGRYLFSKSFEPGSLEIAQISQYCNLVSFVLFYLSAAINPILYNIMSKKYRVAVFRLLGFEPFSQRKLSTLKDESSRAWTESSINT

[14] = molecular target: T2, G-protein coupled receptor 39 (Homo sapiens); assay: Agonist activity at GPR39 (unknown origin) expressed in COS7 cells co-expressing Galphas assessed as increase in intracellular cAMP level measured after 30 mins by chemiluminescence assay; assay type: functional, cell-based
[15] = molecular target: Motilin receptor (Homo sapiens) (UniProt O43193); assay: Agonist activity at human motilin receptor (412 residues) assessed as myo-[2-3H]inositol phosphate accumulation in presence of 10 uM Zn2+ measured after 75 mins by scintillation proximity assay; assay type: functional
Sequence of Motilin receptor (Homo sapiens) (O43193 whole entry): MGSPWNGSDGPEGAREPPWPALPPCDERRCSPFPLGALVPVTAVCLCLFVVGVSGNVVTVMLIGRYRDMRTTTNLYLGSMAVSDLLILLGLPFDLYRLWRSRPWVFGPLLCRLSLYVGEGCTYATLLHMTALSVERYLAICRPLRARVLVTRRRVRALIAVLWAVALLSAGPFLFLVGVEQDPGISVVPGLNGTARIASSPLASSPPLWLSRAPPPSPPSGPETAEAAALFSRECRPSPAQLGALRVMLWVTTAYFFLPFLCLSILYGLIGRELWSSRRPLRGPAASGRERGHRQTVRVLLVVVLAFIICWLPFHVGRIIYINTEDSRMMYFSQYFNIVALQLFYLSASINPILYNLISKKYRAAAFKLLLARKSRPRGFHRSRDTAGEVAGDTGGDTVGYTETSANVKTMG

[16] = molecular target: C-C chemokine receptor type 5 (Macaca mulatta) (UniProt P61813); assay: Agonist activity at full length rhesus monkey CCR5 assessed as myo-[2-3H]inositol phosphate accumulation measured after 75 mins by scintillation proximity assay; assay type: functional
[17] = molecular target: T5, G-protein coupled receptor 39 (Mus musculus) (UniProt Q5U431); assay: Agonist activity at GPR39 in primary gastric mucosal cells isolated from C57BL/6 mouse assessed as inhibition of isoproterenol-induced ghrelin secretion at 1 uM in presence of 10 uM of Zn2+ and somatostatin receptor antagonist BIM-23627 measured after 4 hrs by ELISA
T5 sequence (whole entry): T3 sequence (Q5U431 whole entry)
How it was run: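 Primary gastric mucosal cell cultures from mice, incubated the day after preparation with ligands at 1 μM with 10 μM Zn2+ (with or without a somatostatin receptor antagonist) in triplicate for 4 h. Acyl-ghrelin in supernatant measured by ELISA, expressed as percent of medium-alone cells; n=5–7; unpaired t-test with Welch's correction versus vehicle.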

[18] = molecular target: Motilin receptor (Homo sapiens) (UniProt O43193); assay: Agonist activity at human motilin receptor (412 residues) assessed as myo-[2-3H]inositol phosphate accumulation measured after 75 mins by scintillation proximity assay; assay type: functional
[19] = molecular target: T5, G-protein coupled receptor 39 (Mus musculus); assay: Agonist activity at GPR39 in primary gastric mucosal cells isolated from C57BL/6 mouse assessed as inhibition of basal ghrelin secretion at 1 uM in presence of 10 uM of Zn2+ measured after 4 hrs by ELISA relative to basal level
[20] = molecular target: Neuromedin-U receptor 2 (Homo sapiens) (UniProt Q9GZQ4); assay: Agonist activity at human NMU2 receptor assessed as myo-[2-3H]inositol phosphate accumulation measured after 75 mins by scintillation proximity assay; assay type: functional
Sequence of Neuromedin-U receptor 2 (Homo sapiens) (Q9GZQ4 whole entry): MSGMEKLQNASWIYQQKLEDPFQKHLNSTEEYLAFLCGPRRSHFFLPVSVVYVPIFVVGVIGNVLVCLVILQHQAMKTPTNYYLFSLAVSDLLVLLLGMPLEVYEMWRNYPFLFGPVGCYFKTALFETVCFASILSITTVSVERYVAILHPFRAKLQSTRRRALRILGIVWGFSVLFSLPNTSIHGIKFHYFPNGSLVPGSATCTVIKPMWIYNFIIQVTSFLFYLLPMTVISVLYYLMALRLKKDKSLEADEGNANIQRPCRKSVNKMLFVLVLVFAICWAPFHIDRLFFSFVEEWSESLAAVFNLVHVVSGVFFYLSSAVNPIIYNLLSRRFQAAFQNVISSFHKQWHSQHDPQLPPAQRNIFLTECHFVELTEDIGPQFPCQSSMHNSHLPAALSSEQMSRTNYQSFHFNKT

[21] = molecular target: T2, G-protein coupled receptor 39 (Homo sapiens); assay: (§3) Agonist activity at GPR39 (unknown origin) expressed in COS7 cells co-expressing Galphas assessed as increase in intracellular cAMP level in presence of 3 uM Zn2+ measured after 30 mins by chemiluminescence assay; assay type: functional, cell-based
[22] = molecular target: T1, G-protein coupled receptor 39; assay: as §3; assay type: functional, cell-based
[23] = molecular target: Growth hormone secretagogue receptor type 1 (Homo sapiens) (UniProt Q92847); assay: Agonist activity at human ghrelin receptor ([…]) assessed as myo-[2-3H]inositol phosphate accumulation in presence of 10 uM Zn2+ measured after 75 mins by scintillation proximity assay; assay type: functional
[24] = molecular target: T4, C-C chemokine receptor type 1 (Homo sapiens); assay: Agonist activity at full length human CCR1 assessed as myo-[2-3H]inositol phosphate accumulation in presence of 10 uM Zn2+ measured after 75 mins by scintillation proximity assay; assay type: functional
[25] = molecular target: Neuromedin-U receptor 2 (Homo sapiens) (UniProt Q9GZQ4); assay: Agonist activity at human NMU2 receptor assessed as myo-[2-3H]inositol phosphate accumulation in presence of 10 uM Zn2+ measured after 75 mins by scintillation proximity assay; assay type: functional
[26] = molecular target: T5, G-protein coupled receptor 39 (Mus musculus); assay: Agonist activity at GPR39 in primary gastric mucosal cells isolated from C57BL/6 mouse assessed as myo-[2-3H]inositol phosphate accumulation in presence of 10 uM Zn2+ measured after 75 mins by scintillation proximity assay; assay type: functional
How it was run: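 Primary murine gastric mucosal cell cultures stimulated with ligand plus 10 μM Zn2+; inositol phosphate turnover read out as for the transfected-cell IP accumulation assay.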

[27] = Increase in CGRP-induced somatostatin release in primary gastric mucosal cells isolated from GPR39 deficient C57BL/6 mouse at 1 uM in presence of 10 uM of Zn2+ measured after 4 hrs by radioimmunoassay relative to control; assay type: functional, Primary gastric mucosal cell; details: in the assay text read “C57BL/6 mouse” for “GPR39 deficient C57BL/6 mouse”
[28] = molecular target: C-C chemokine receptor type 5 (Macaca mulatta) (UniProt P61813); assay: Agonist activity at full length monkey CCR5 assessed as myo-[2-3H]inositol phosphate accumulation in presence of 10 uM Zn2+ measured after 75 mins by scintillation proximity assay; assay type: functional
[29] = molecular target: T3, G-protein coupled receptor 39; assay: Agonist activity at mouse GPR39 expressed in HEK293 cells co-expressing Galphaq assessed as myo-[2-3H]inositol phosphate accumulation in presence of 10 uM Zn2+ measured after 75 mins by scintillation proximity assay; assay type: functional, cell-based
[30] = tested on: Primary gastric mucosal cell; assay: Induction of CGRP-induced somatostatin release in primary gastric mucosal cells isolated from GPR39 deficient C57BL/6 mouse at 1 uM in presence of 10 uM of Zn2+ measured after 4 hrs by radioimmunoassay; assay type: functional, cell-based
How it was run: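 Primary gastric mucosal cells from GPR39-KO mice, day after preparation, exposed to ligands (1 μM, 10 μM Zn2+) in triplicate for 4 h; supernatant somatostatin measured by in-house RIA and expressed as percent of medium-alone secretion; 10 nM CGRP used as a comparator stimulus; n=2.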

SMILES | EC50 [1] [nM] | fold change (FC) [3] | Activity [5] | Activity [6] | EC50 [7] [nM] | other results
Cc1cc(C)nc(-n2nc(C)c3c2NC(=O)CC3c2ccc(COc3cccc(Cl)c3)cc2)n1 (stereo unspecified) | 3000 | 2 |  |  |  | Activity [2]: Active
O=C1/C(=C/NCCCO)C(c2ccccc2)=NN1c1nc2ccccc2s1 |  | 2 | inactive | inactive | 200 | Activity [4]: Dose-dependent effect
C/C(=N\NC(=O)c1cc2ccccc2cc1O)c1ccc(N)cc1 |  | 2 | inactive | inactive | 1100 | 
OCC(O)/C=N/Nc1nc(Nc2ccccc2)nc(Nc2ccccc2)n1 (stereo unspecified) |  | 2 | inactive | inactive | 750 | 
C=CCN1c2c(n(C)c(=O)n(C)c2=O)NC1N/N=C/c1ccc(O)cc1O (stereo unspecified) |  | 2 | inactive | inactive | 340 | 
CC(C)(C)c1cc(C(=O)N/N=C/c2ccc(O)cc2O)[nH]n1 |  | 2 | inactive | inactive | 240 | 
Cc1nn(-c2ncnc3nc[nH]c23)c2c1C(c1ccc(OC(C)C)cc1)CC(=O)N2 (stereo unspecified) | 2700 |  |  |  | 18 | half-life at 3 µM [8]: 24 min; Activity [9]: inactive; microsomal CLint at 3 µM [10]: 58.3 µL/min/mg; EC50 [11]: 380 nM
Cc1nn(-c2ncnc3nc[nH]c23)c2c1C(OCc1cc(F)cc3c1OCOC3)CC(=O)N2 (stereo unspecified) | 30 |  |  |  | 1.5 | Activity [12]: inactive; Activity [13]: inactive; Activity [14]: inactive; Activity [15]: inactive; Activity [16]: inactive; inhibition [17]: inactive; Activity [18]: inactive; inhibition [19]: 61%; Activity [20]: inactive; Activity [21]: Dose-dependent effect; EC50 [22]: 12 nM; Activity [23]: inactive; Activity [24]: inactive; Activity [25]: inactive; Activity [26]: Dose-dependent effect; Activity [27]: 82%; Activity [28]: inactive; EC50 [29]: 2.6 nM; Activity [30]: inactive
